# From PubChem
# The list is not random: actives were taken first. Their share in the collection is about 4.1%.
# Efflux pump inh: antifungal efflux pump inhibition, Nile Red retention | S. cerevisiae Candida pump triplex | inhibition, % at 10 µM | hit rate 0.44% among 330,000;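 active means plate passing quality check with inhibition over a set limit, or well fluorescence over plate mean plus 4 SD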;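 further: Nile Red retained in pooled yeast measured as flow cytometry median fluorescence; 0% = buffer negative control and 100% = Enniatin B positive control; higher means more Nile Red kept so more efflux inhibition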
# AHR activator: activators of human aryl hydrocarbon receptor; P35869; AHR-responsive luciferase reporter cells, luminescence; activation, % at 5 µM; hit rate 2.5% among 320,000; AID 2796; in the data active means activation above about 47%;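 further: 0% = vehicle wells and 100% = reference agonist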
# SMARCA2 activ: activators of SMARCA2 function. hit rate 1% among 370,000. MG213 cells, MMTV-luciferase reporter, dexamethasone, overnight. activation, % at 9.1 µM; in the data active means activation above about 7.8%;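 further: 0% = vehicle wells and 100% = reference activator wells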
# H9c2 TAG inh: inhibitors of triacylglycerol accumulation | H9c2 cells, Nile Red lipid (TAG) fluorescence; cells loaded with 200 µM oleic acid | inhibition, % at 12.5 µM | hit rate 0.66% among 230,000 | AID 651582;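 active means pattern-corrected inhibition of lipid staining of at least 50% with the nuclear-stain viability signal not falling by more than 50%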;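 further: 0% = DMSO wells and 100% = triacsin C control wells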
# Tb MetRS inh: Trypanosoma brucei MetRS inhibition | purified T. brucei MetRS, ATP depletion, Kinase-Glo luminescence | inhibition, % at 11.9 µM | hit rate 0.4% among 360,000 | AID 624268;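 active means inhibition above a per-plate cutoff of the control wells' mean inhibition plus 3 SD, cut at about 5.5% in these data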;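 further: 0% = DMSO wells median and 100% = median of wells with control inhibitor compound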
#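 Material – parasite MetRS enzyme · Medium – HEPES-MgCl2-KCl buffer plus DTT, spermine, BSA, pyrophosphatase · Reagent – ATP, methionine and E. coli bulk tRNA substrates · Times – 15 min enzyme-compound preincubation, 2 h reaction, 10 min detection, 25 °C · Measured by – luminescence of leftover ATP · Evaluation – percent inhibition relative to median high and low control wells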
# AHR act cf: confirmation of human aryl hydrocarbon receptor activators; shares compounds with AHR activator; AID 2845; human cells, AHR-responsive luciferase reporter, luminescence; hit rate 87% among 2,300; activation, % at 9 µM; in the data active means activation above about 49%;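 further: HepG2 hepatoma cells carrying a DRE-driven firefly luciferase reporter; 0% = vehicle wells and 100% = reference agonist wells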
# PXR act counter: counter-screen for AHR activators: human PXR activators. AID 434939. hit rate 88% among 2,300. cell-based PXR reporter, luciferase luminescence. activation, % at 11.6 µM. shares compounds with AHR activator; in the data active means activation above about 11%;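 further: human hepatoma DPX-2 cells expressing full-length human PXR; 0% = DMSO and 100% = reference agonist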
# Target sequence (O75469 whole entry, looked up): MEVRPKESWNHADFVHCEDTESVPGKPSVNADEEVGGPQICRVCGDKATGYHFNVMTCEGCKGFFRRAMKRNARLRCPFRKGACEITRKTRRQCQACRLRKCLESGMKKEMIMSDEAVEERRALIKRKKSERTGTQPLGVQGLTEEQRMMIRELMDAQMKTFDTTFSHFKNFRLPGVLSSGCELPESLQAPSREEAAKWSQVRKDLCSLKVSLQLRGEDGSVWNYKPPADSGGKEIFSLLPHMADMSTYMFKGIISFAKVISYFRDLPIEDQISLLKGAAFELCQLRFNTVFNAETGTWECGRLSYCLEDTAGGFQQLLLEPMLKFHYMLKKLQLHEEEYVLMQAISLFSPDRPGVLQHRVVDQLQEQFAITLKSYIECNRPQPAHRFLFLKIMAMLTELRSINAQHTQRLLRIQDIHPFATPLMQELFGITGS
# Active calls of the source: *; nt = no result given.
SMILES,Efflux pump inh,AHR activator,SMARCA2 activ,H9c2 TAG inh,Tb MetRS inh,AHR act cf,PXR act counter
Cc1cccnc1Nc1nc(-c2ccc(F)cc2)cs1,0.0,125.6*,6.4,-9.2,-2.1,131.5*,16.8*
C=CCN1C[C@@H](COCc2ccccc2)Oc2cccc(F)c2S1(=O)=O,nt,nt,-2.4,nt,nt,nt,nt
NC(=O)c1cccc(-c2ccnc3c2CC(C(=O)Nc2ccccc2)O3)c1 (stereo unspecified),nt,nt,-1.6,3.9,0.7,nt,nt
Cc1ccnc(Nc2nc(-c3ccc(Cl)cc3)cs2)c1,0.2,136.7*,1.0,nt,0.6,96.5*,32.4*
O=C(Nc1ccc2c(c1)OCO2)c1ccc(Br)s1,0.2,131.3*,6.1,nt,-0.5,93.1*,24.7*
O=C(Cc1csc(Nc2nc(=S)[nH]c3ccccc23)n1)NCc1ccc(Cl)cc1,0.0,25.8,nt,nt,0.4,nt,nt
O=C(CN1CCc2onc(-c3ccc(-n4cc(-c5ccccc5)nn4)cc3)c2C1=O)N1CCOCC1,nt,nt,1.5,nt,nt,nt,nt
CC(=O)c1noc(C)c1C(=O)Nc1nccs1,-0.1,102.7*,-1.5,4.3,-0.3,80.9*,nt
COc1ccc(CN2C[C@H](COCc3ccccc3)Oc3cccc(N4CCCC4)c3S2(=O)=O)cc1,nt,nt,0.1,nt,nt,nt,nt
Cc1ccc(NC(=O)/C(=C\c2ccc([N+](=O)[O-])cc2)NC(=O)c2ccccc2)cc1,-0.1,7.1,-3.4,-32.4,0.2,nt,nt
O=C(CSc1nnnn1Cc1ccccc1)Nc1ccc2c(c1)OCO2,-0.1,102.5*,1.5,-10.2,0.3,84.7*,94.4*
O=C(N/N=C\c1ccc([N+](=O)[O-])o1)c1cncc(Br)c1,0.0,34.5,-0.8,11.0,0.7,nt,nt
COc1ccc(N2CCN(CC(=O)c3c[nH]c4ccccc34)CC2)cc1,0.1,10.9,-5.5,-8.3,3.8,nt,nt
COC(=O)C[C@@H]1CC[C@@H]2[C@@H](COc3ccc(NC(=O)c4ccc(F)cc4)cc3C(=O)N2C)O1,nt,nt,-3.6,nt,nt,nt,nt
O=c1c2ccccc2nc(SCc2nc3ccccc3s2)n1CCCO,-0.2,88.6*,6.0,nt,-0.6,107.3*,51.9*
Cn1cc(/C=C2/SC(=O)N(c3ccccc3)C2=O)c2ccccc21,0.0,100.6*,-0.6,nt,-0.2,86.9*,16.6*
C[C@H](O)[C@@H]1CN2CCc3c([nH]c4cccc(-c5ccccc5)c34)[C@@H]2C[C@@H]1N(C)C(=O)c1ccco1,nt,nt,-3.9,nt,nt,nt,nt
Cn1ncc(Cl)c1C(=O)Nc1ccc(Cl)cn1,0.1,143.4*,0.1,-18.4,-0.3,129.0*,29.3*
CCCCS(=O)(=O)N1CCCc2nc(CC)c(CC)cc21,nt,nt,0.3,nt,nt,nt,nt
COc1ccc(/C=N/NC(=O)c2cccc(NC(=O)c3ccccc3)c2)c(C(=O)O)c1OC,0.1,112.9*,0.2,-6.4,-0.8,94.7*,12.6*
CC(=O)Nc1ccc(/C=N/Nc2nc3ccccc3s2)cc1,nt,nt,3.3,10.1,0.1,nt,nt
ONC(=Nc1ccc(Cl)cc1)c1ccc(Cl)cc1,0.1,117.3*,-0.5,nt,0.0,115.2*,12.4*
COc1ccc(Nc2ccc([N+](=O)[O-])cn2)cc1,0.0,4.3,0.5,nt,-0.4,nt,nt
COc1ccc(O)c(C(=O)c2cnn(C(=O)c3cccc(N(C)C)c3)c2)c1,0.1,13.2,5.0,9.8,-0.3,nt,nt
O=C(NN=C1CCC(c2ccccc2)CC1)c1ccccc1-n1cccc1 (stereo unspecified),1.0,116.6*,-3.5,nt,0.0,3.7,9.4
SMILES,Efflux pump inh,AHR activator,SMARCA2 activ,H9c2 TAG inh,Tb MetRS inh,AHR act cf,PXR act counter
Cc1cc(C)n2cc(-c3ccc(Cl)cc3)c(C(=O)O)c2n1,0.0,95.7*,4.0,7.7,0.2,105.8*,nt
Cc1cc(C)c(C#N)c(SCC(=O)c2cccs2)n1,0.2,165.1*,6.5,nt,-0.2,111.6*,28.3*
COc1cc(-c2nc3ccc4ccccc4c3c3c2CCC3)cc(OC)c1O,0.0,5.4,-1.9,nt,-0.7,nt,nt
Cc1cccc(-c2cc3nc(-c4ccccc4)cc(=O)n3[nH]2)c1,0.0,89.1*,5.2,nt,-1.1,104.8*,33.8*
O=c1c2sc(-c3ccccc3)cc2nc2n1CCCCC2,-0.1,-7.2,4.3,-2.0,-0.3,nt,nt
CC(=O)Nc1cccc(-c2csc(Nc3ccc(C)cn3)n2)c1,0.1,145.2*,3.2,nt,-1.3,24.3,33.8*
COC(=O)[C@]12C[C@H](CC(=O)NCCC(C)C)C(=O)N(Cc3ccccc3)C1=C[C@H](C1CCCC1)O[C@@H]2C,nt,nt,-6.7,nt,nt,nt,nt
Cc1ccc(-c2nc(SCC(=O)NCC3CCCO3)c(-c3ccc(Cl)cc3)[nH]2)cc1 (stereo unspecified),0.0,86.5*,6.6,12.8,1.3,73.1*,73.2*
Brc1ccc2ncnc(Nc3ccc(N4CCOCC4)cc3)c2c1,0.2,91.6*,-2.2,nt,-0.7,63.2*,nt
COC(=O)N1C[C@H](OC(=S)Nc2ccc(OC)cc2OC)[C@H]2C[C@@H]1c1ccccc1O2,nt,nt,-4.6,nt,nt,nt,nt
Cn1c(CNc2ccc(Cl)cc2)nc2ccccc21,0.1,87.0*,5.7,-16.0,0.9,139.3*,36.0*
CCN(Cc1ccccc1)C(=O)Nc1c(Cl)cccc1Cl,nt,nt,-2.1,nt,nt,nt,nt
O=C(Nc1nc(-c2ccco2)c(-c2ccco2)s1)C1CCC1,-0.4,105.6*,-1.9,nt,-0.6,91.0*,25.5*
Cc1ccc(-c2[nH]c(-c3ccc(C(=O)O)cc3)nc2-c2ccccc2)cc1,-0.2,3.0,-3.1,nt,0.1,nt,nt
O=C(CCS(=O)(=O)c1cc2c(cc1Cl)NC(=O)CO2)NCCc1ccccc1,-0.1,-1.7,0.0,nt,0.4,nt,nt
CCOc1ccccc1C(=O)NCC(=O)Nc1ccc2c(c1)OCO2,0.3,83.4*,5.1,-1.9,-0.1,100.2*,102.4*
CC(=O)Nc1sc(-c2ccc(Cl)cc2)nc1-c1ccccc1,-0.3,92.1*,-5.1,3.0,-0.6,-4.1,15.8*
c1ccc2c(-c3nc(-c4ccncc4)no3)cccc2c1,0.1,99.3*,3.1,nt,-1.2,114.0*,14.8*
Cn1ncc([N+](=O)[O-])c1C(=O)Nc1cccc(Cl)c1,0.2,99.2*,-1.8,nt,-0.2,107.3*,20.6*
Cc1n[nH]c(=S)n1/N=C/c1ccc(OCc2ccc(Cl)cc2)cc1,0.1,-4.1,0.5,7.2,0.4,nt,nt
O=C(/C=C\c1cccs1)c1c(O)ccc2ccc(=O)oc12,0.0,84.8*,0.1,-1.7,0.4,97.0*,nt
C/C(=N\NC(=O)CSc1nc(C)cc(C)n1)c1cccs1,0.6,110.3*,-0.8,nt,-0.2,98.0*,50.2*
COC(=O)c1cc2c(c3c4cc(F)ccc4n(S(=O)(=O)c4ccccc4)c13)C(=O)N(Cc1ccc(C(F)(F)F)cc1)C2,nt,nt,-2.3,nt,nt,nt,nt
COc1cccc(NC(=O)Nc2cc(NC(=O)Nc3cccc(OC)c3)c(C)nc2C)c1,-0.3,91.0*,-4.4,-1.7,1.4,50.2*,15.3*
CN(C)/C=N/c1nc(-c2ccc3c(c2)OCO3)cs1,0.0,80.7*,3.9,nt,0.1,69.3*,28.5*
CC(C)n1nnnc1SCC(=O)NCc1ccc2c(c1)OCO2,0.0,-0.3,-4.3,-3.8,-2.0,nt,nt
C#CCNC(=O)C[C@H]1C[C@@]2(C(=O)OC)C(=C[C@H](C(C)C)O[C@@H]2C2CC2)N(Cc2ccc3c(c2)OCO3)C1=O,nt,nt,-2.6,nt,nt,nt,nt
